The values below come from paper PMC3580954 (Biopolymers, 2013).

What all share (format): cell-based
What all share (settings): SD

One experiment concerns the target T1, W^2.71A PrRP receptor (Homo sapiens, UniProt P49683, W127A).
T1 sequence (P49683 1-370 W127A): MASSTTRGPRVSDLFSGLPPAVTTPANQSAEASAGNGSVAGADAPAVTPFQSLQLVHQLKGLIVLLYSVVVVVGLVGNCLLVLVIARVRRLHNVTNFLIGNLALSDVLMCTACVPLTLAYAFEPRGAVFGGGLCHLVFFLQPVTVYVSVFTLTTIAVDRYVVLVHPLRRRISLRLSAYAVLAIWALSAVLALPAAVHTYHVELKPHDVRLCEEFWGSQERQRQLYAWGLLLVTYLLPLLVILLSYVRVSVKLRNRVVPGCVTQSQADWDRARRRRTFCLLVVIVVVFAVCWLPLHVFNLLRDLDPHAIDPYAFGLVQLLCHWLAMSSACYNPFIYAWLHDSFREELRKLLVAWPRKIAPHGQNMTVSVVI
In words: IP accumulation assay, W^2.71A receptor mutant. In outline:
(§1)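 COS-7 cells were transiently transfected with 0.4 µg plasmid of human PrRP receptor or its site-directed mutant, C-terminally fused to EYFP. One day after transfection and 16 h before stimulation, cells were labelled with 2 µCi/mL [³H]myo-inositol. They were then stimulated with increasing peptide concentrations for 1 h at 37°C in DMEM with 10 mM LiCl, and lysed in 0.1 M NaOH. IP was separated by anion exchange and counted by scintillation. EC50 came from concentration-response curves; runs were in duplicate, repeated ≥2 times.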

For a further experiment, the target named is T2, E^2.67A PrRP receptor (Homo sapiens, UniProt P49683, E123A).
T2 sequence (P49683 1-370 E123A): T1 sequence (P49683 1-370 W127A) with E123A, A127W
The experiment can be described thus: IP accumulation assay, E^2.67A receptor mutant.

The target in another experiment is T3, F^2.73A PrRP receptor (Homo sapiens, UniProt P49683, F129A).
T3 sequence (P49683 1-370 F129A): T1 sequence (P49683 1-370 W127A) with A127W, F129A
In words: IP accumulation assay, F^2.73A receptor mutant.

Another experiment has as its target T4, wt hPrRP receptor (Homo sapiens, UniProt P49683).
T4 sequence (P49683 1-370): T1 sequence (P49683 1-370 W127A) with A127W
The experiment can be described thus: Signal transduction. In short, it runs like this:
as §1

A further experiment addresses T5, F^2.66A PrRP receptor (Homo sapiens, UniProt P49683, F122A).
T5 sequence (P49683 1-370 F122A): T1 sequence (P49683 1-370 W127A) with F122A, A127W
In words: IP accumulation assay, F^2.66A receptor mutant.

A further experiment addresses T6, R^2.69A PrRP receptor (Homo sapiens, UniProt P49683, R125A).
T6 sequence (P49683 1-370 R125A): T1 sequence (P49683 1-370 W127A) with R125A, A127W
In words: IP accumulation assay, R^2.69A receptor mutant.

The target of a further experiment is T7, Y^2.64A PrRP receptor (Homo sapiens, UniProt P49683, Y120A).
T7 sequence (P49683 1-370 Y120A): T1 sequence (P49683 1-370 W127A) with Y120A, A127W
The experiment can be described thus: IP accumulation assay, Y^2.64A receptor mutant. In outline:
as §1

Numbering of substitutions follows the chain as printed. Residues, ends and D or L forms follow the SMILES beside them.

The term EC50 denotes the concentration needed to bring the measured effect to its halfway point. A lower EC50 goes with an effect from little substance.

For the compound `CC[C@H](C)[C@H](NC(=O)CNC(=O)[C@H](CCCNC(=N)N)NC(=O)[C@H](CO)NC(=O)[C@H](C)NC(=O)[C@H](Cc1ccc(O)cc1)NC(=O)[C@H](Cc1c[nH]c2ccccc12)NC(=O)[C@H](C)NC(=O)[C@@H]1CCCN1C(=O)[C@H](CC(N)=O)NC(=O)[C@@H](NC(=O)[C@H](CC(=O)O)NC(=O)[C@@H]1CCCN1C(=O)[C@@H](N)[C@@H](C)O)[C@@H](C)CC)C(=O)N[C@@H](CCCNC(=N)N)C(=O)N1CCC[C@H]1C(=O)N[C@H](C(=O)NCC(=O)N[C@@H](CCCNC(=N)N)C(=O)N[C@@H](Cc1ccccc1)C(N)=O)C(C)C` [PrRP20] (H-TPDINPAWYASRGIRPVGRF-NH2), the 50% effective concentration (EC50) at W^2.71A PrRP receptor is 593 ± 78 nM; on E^2.67A PrRP receptor it was 7.2 ± 3.4 nM; on F^2.73A PrRP receptor it was 4.4 ± 2 nM; on wt hPrRP receptor it was 2.2 ± 0.3 nM; at F^2.66A PrRP receptor, 6.2 ± 3.3 nM; on R^2.69A PrRP receptor, 4.2 ± 2.5 nM. On Y^2.64A PrRP receptor, the half-maximal effective concentration (EC50) was 50 ± 7.5 nM.
